Laboratory results: ChEMBL document CHEMBL1125919, “Water-soluble cholesteryl-containing phosphorothioate monogalactosides: synthesis, properties, and use in lowering blood cholesterol by directing plasma lipoproteins to the liver” (1991)

Columns and labels:
Homo sapiens [1] = species on record: Homo sapiens; test: Carbohydrate in the low density lipoprotein (LDL) along with compound was measured in human serum; type: functional
In short: (§1)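 Human serum (1.6 mL) mixed with 0.4 mL of a 10 mM glycolipid solution in PBS (2 mM final), or with PBS alone, for 10 min at room temperature. Density-gradient ultracentrifugation in KBr/NaCl then gave VLDL (d<1.006), LDL (1.006–1.063), HDL (1.063–1.210) and LPDS (d>1.210 g/mL) fractions. Each fraction was dialyzed against PBS and assayed for cholesterol and carbohydrate, reported as total μg per fraction.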

Homo sapiens [2] = species on record: Homo sapiens; test: Cholesterol in the Total along with compound was measured in human serum; type: functional; in short: as §1
Homo sapiens [3] = species on record: Homo sapiens; test: Cholesterol in the high density lipoprotein (HDL) along with compound was measured in human serum; type: functional; in short: as §1
Homo sapiens [4] = species on record: Homo sapiens; test: Cholesterol in the very low density lipoprotein (VLDL) along with compound was measured in human serum; type: functional; in short: as §1
Homo sapiens [5] = species on record: Homo sapiens; test: Carbohydrate in the very low density lipoprotein (VLDL) along with compound was measured in human serum; type: functional; in short: as §1
Homo sapiens [6] = species on record: Homo sapiens; test: Carbohydrate in the Lipoprotein -deficient serum(LPDS) along with compound was measured in human serum; type: functional; in short: as §1
[7] = Ratio of carbohydrate in LDL to cholesterol level in LDL; type: functional
In short: (§2)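 Same serum incubation (2 mM final, 10 min, room temperature) and density-gradient fractionation into LDL and HDL. The ratio is μg carbohydrate per μg total cholesterol in each fraction. Values in parentheses compare the ratio with the PBS-only serum lipoproteins.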

Homo sapiens [8] = species on record: Homo sapiens; test: Cholesterol in the Lipoprotein -deficient serum(LPDS) along with compound was measured in human serum; type: functional; in short: as §1
[9] = Ratio of carbohydrate in HDL to cholesterol level in HDL; type: functional; in short: as §2
Homo sapiens [10] = species on record: Homo sapiens; test: Cholesterol in the low density lipoprotein (LDL) along with compound was measured in human serum; type: functional; in short: as §1
Homo sapiens [11] = species on record: Homo sapiens; test: Carbohydrate in the Total along with compound was measured in human serum; type: functional; in short: as §1
Homo sapiens [12] = species on record: Homo sapiens; test: Carbohydrate in the high density lipoprotein (HDL) along with compound was measured in human serum
Homo sapiens [13] = species on record: Homo sapiens; test: Carbohydrate in the high density lipoprotein (HDL) along with compound was measured in human serum; type: functional; in short: as §1
Rattus norvegicus [14] = species on record: Rattus norvegicus; test: Effects of N-acetyl-glucosamine on compound stimulated liver association of [125I]-LDL measured in serum of rats; type: functional
In short: (§3)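 Glycolipid mixed with [125I]LDL at 0.3 mg/mg apolipoprotein or with [125I]HDL at 1.0 mg/mg, then held 10 min at room temperature. The mixture was given intravenously at 50 μg apolipoprotein/kg to pentobarbital-anaesthetized male Wistar rats. N-acetylgalactosamine, N-acetylglucosamine (both 400 mg/kg) or PBS was preinjected 1 min before. At 5 min, TCA-precipitable serum radioactivity and liver-associated radioactivity were measured as % of dose. Mean ± SEM, 3–4 rats; Wilcoxon two-sample test.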

Rattus norvegicus [15] = species on record: Rattus norvegicus; test: Effects of N-acetyl-galactosamine on compound stimulated liver association of [125I]HDL measured in serum of rats; type: functional; in short: as §3
Rattus norvegicus [16] = species on record: Rattus norvegicus; test: Effects of N-acetyl-galactosamine on compound stimulated liver association of [125I]LDL measured in serum of rats; type: functional; in short: as §3
Rattus norvegicus [17] = species on record: Rattus norvegicus; test: Effects of N-acetyl-galactosamine on compound stimulated liver association of [125I]HDL measured in liver of rats; type: functional; in short: as §3
Rattus norvegicus [18] = species on record: Rattus norvegicus; test: Effects of N-acetyl-glucosamine on compound stimulated liver association of [125I]HDL measured in liver of rats; type: functional; in short: as §3
Rattus norvegicus [19] = species on record: Rattus norvegicus; test: Effects of N-acetyl-galactosamine on compound stimulated liver association of [125I]LDL measured in liver of rats; type: functional; in short: as §3
Rattus norvegicus [20] = species on record: Rattus norvegicus; test: Effects of N-acetyl-glucosamine on compound stimulated liver association of [125I]HDL measured in preinjcted rats; type: functional; in short: as §3
Homo sapiens [21] = species on record: Homo sapiens; test: Carbohydrate in the very low density lipoprotein (VLDL) along with compound was measured in human serum
Rattus norvegicus [22] = species on record: Rattus norvegicus; test: Effects of N-acetyl-glucosamine on compound stimulated liver association of [125I]LDL measured in liver of rats; type: functional; in short: as §3

| Structure (SMILES) | Carbohydrate (Homo sapiens [1]) | Cholesterol (Homo sapiens [2]) | Cholesterol (Homo sapiens [3]) | Cholesterol (Homo sapiens [4]) | Carbohydrate (Homo sapiens [5]) | Carbohydrate (Homo sapiens [6]) | Ratio [7] | Cholesterol (Homo sapiens [8]) | Ratio [9] | Cholesterol (Homo sapiens [10]) | Carbohydrate (Homo sapiens [11]) | Carbohydrate (Homo sapiens [12]) | also measured |
| --- | --- | --- | --- | --- | --- | --- | --- | --- | --- | --- | --- | --- | --- |
| CC(C)CCCC(C)C1CCC2C3CC=C4CC(OCCOCCOCCOCCOP(O)(=S)OCCSC5OC(CO)C(O)C(O)C5O)CCC4(C)C3CCC12C (stereo not given) | 580 µg | 1885 µg | 500 µg | 108 µg | 80 µg | 1590 µg | 0.5 | 85 µg | 0.92 | 1161 µg | 2710 µg | 460 µg |  |
| CC(C)CCCC(C)C1CCC2C3CC=C4CC(OCCOCCOCCOCCOP(O)(=S)OCCOCCOCCSC5OC(CO)C(O)C(O)C5O)CCC4(C)C3CCC12C (stereo not given) | 520 µg | 1947 µg | 484 µg | 101 µg | 100 µg | 1720 µg | 0.4 | 66 µg | 0.81 | 1296 µg | 2730 µg |  | Carbohydrate (Homo sapiens [13]): 390 µg |
| CC(C)CCCC(C)C1CCC2C3CC=C4CC(OCCOCCOCCOCCOP(O)(=S)OCCO[C@@H]5O[C@H](CO)[C@H](O)[C@H](O)[C@H]5O)CCC4(C)C3CCC12C (stereo not given in full) | 480 µg | 1850 µg | 627 µg | 104 µg | 100 µg | 1710 µg | 0.45 | 70 µg | 0.8 | 1048 µg | 2790 µg | 500 µg | Dose (Rattus norvegicus [14]): 29.3%; Dose (Rattus norvegicus [15]): 78.8%; Dose (Rattus norvegicus [16]): 92.2%; Dose (Rattus norvegicus [17]): 5.8%; Dose (Rattus norvegicus [18]): 22.2%; Dose (Rattus norvegicus [19]): 5.1%; Dose (Rattus norvegicus [20]): 61.1%; Carbohydrate (Homo sapiens [21]): 100 µg; Dose (Rattus norvegicus [22]): 61.6% |
